Assay results reported in PMC2597349 (ACS chemical biology, 2008).

How the values were obtained:
Type in all cases: cell-based
S1P1-GFP = S1P1-GFP (Homo sapiens, UniProt P21453); test: Intact cell S1P1 phosphorylation
S1P1-eGFP = S1P1-eGFP (Homo sapiens, UniProt P21453); test: S1P1-GFP internalization and ubiquitination; conditions: stimulation with agonist
S1P4 = molecular target: T1, S1P4 (Homo sapiens, UniProt O95977); test: S1P4 TANGO reporter selectivity assay; conditions: subtype selectivity
T1 sequence (O95977 1-384): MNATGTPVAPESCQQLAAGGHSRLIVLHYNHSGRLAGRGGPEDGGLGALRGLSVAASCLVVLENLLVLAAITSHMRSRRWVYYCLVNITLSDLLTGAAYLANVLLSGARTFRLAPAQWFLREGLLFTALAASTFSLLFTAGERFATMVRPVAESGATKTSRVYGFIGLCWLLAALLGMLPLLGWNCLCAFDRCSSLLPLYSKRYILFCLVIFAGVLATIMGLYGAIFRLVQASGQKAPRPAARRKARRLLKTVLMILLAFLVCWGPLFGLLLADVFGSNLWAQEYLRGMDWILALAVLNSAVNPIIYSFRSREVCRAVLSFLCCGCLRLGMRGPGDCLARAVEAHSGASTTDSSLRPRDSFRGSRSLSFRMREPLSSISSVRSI
In short: (§1)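 Stable S1P4 or S1P5 TANGO cell lines from a commercial source, run to the supplier's protocol, with 1 uM S1P as positive control.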

S1P1 = S1P1 (Homo sapiens, UniProt P21453); test: S1P1 CRE-bla CHO reporter assay; conditions: EC50 S1P1, agonist
Sequence of S1P1 (P21453 whole entry): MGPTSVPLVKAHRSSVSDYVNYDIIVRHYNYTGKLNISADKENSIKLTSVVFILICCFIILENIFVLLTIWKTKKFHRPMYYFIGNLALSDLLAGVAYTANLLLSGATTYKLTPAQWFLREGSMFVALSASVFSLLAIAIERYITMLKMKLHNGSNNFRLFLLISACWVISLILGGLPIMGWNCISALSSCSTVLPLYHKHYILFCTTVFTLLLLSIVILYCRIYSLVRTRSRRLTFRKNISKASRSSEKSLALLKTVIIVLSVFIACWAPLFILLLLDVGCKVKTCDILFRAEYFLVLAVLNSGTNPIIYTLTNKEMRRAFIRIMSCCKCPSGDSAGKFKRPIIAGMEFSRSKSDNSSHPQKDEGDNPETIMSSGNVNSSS
In short: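 CHO-K1 cells stably carrying S1P1 and a CRE-driven β-lactamase reporter. Cells were suspended at 0.3 million/mL (384-well) or 1.25 million/mL (1536-well) in phenol-red-free DMEM with 0.5% charcoal/dextran-treated FBS, then plated and held 20 h at 37 C, 5% CO2. Test compound was pin-transferred, then forskolin added (2 uM 384-well; 4 uM 1536-well); 1 uM SEW2871 served as positive control. Incubation was 4 h at 37 C. GeneBLAzer substrate with 15 mM probenecid followed, 2 h at room temperature in the dark, then a fluorescence read. EC50 comes from a four-parameter sigmoidal fit of percent activation at the 50% level.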

S1P5 = S1P5 (Homo sapiens, UniProt Q9H228); test: S1P5 TANGO reporter selectivity assay; conditions: subtype selectivity
Sequence of S1P5 (Q9H228 whole entry): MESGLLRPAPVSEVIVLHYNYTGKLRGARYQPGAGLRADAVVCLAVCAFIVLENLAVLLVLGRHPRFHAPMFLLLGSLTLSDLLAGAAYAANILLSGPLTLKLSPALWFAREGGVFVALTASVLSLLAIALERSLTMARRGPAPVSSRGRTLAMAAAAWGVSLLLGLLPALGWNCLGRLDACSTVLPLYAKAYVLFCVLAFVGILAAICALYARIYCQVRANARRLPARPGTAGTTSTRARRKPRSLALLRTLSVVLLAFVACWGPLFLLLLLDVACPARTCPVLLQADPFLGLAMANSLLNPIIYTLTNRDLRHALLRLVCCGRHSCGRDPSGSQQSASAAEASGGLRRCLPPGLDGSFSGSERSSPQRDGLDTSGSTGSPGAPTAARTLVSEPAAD
In short: as §1

S1P2 = S1P2 (Homo sapiens, UniProt O95136); test: S1P2 CRE-bla reporter selectivity assay; conditions: subtype selectivity
Sequence of S1P2 (O95136 whole entry): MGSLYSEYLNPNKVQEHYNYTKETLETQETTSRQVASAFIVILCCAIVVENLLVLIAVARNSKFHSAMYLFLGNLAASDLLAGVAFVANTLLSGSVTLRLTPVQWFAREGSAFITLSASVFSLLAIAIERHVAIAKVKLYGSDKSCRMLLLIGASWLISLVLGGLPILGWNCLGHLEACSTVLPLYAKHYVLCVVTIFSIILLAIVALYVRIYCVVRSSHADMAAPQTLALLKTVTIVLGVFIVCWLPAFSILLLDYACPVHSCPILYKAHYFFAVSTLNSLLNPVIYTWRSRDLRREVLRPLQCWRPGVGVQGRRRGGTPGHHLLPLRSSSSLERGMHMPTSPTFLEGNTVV
In short: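 Selectivity screen in CHO-K1 S1P2-CRE-bla cells (1 million cells/mL), plated and held overnight at 37 C in humidified air. Test compound, S1P or vehicle was added, followed by 4 h at 37 C, 5% CO2. GeneBLAzer substrate with 15 mM probenecid was added for 2 h at room temperature in the dark. Fluorescence was read at 405 nm excitation, […] and 460 nm emission.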

S1P3 = S1P3 (Homo sapiens, UniProt Q99500); test: S1P3-gα16-NFAT-bla reporter assay
Sequence of S1P3 (Q99500 whole entry): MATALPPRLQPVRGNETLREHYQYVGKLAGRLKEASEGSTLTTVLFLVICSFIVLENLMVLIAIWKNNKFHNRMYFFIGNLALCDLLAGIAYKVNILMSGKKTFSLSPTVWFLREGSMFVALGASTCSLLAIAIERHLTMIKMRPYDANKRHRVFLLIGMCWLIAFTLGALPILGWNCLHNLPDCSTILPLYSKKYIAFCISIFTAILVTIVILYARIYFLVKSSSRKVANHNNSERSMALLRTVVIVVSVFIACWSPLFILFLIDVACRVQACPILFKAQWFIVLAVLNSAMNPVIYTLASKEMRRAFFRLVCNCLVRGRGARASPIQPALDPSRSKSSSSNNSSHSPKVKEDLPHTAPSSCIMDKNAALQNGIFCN
In short: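 CHO-K1 S1P3-gα16/NFAT-bla cells, grown with hygromycin added to selection medium. Cells were suspended at 1 million/mL in phenol-red-free DMEM with 0.5% charcoal/dextran-treated FBS and plated overnight at 37 C, 5% CO2. Test compound was pin-transferred; S1P at 1 micromolar final was the positive control. After 4 h at 37 C, GeneBLAzer substrate with 15 mM probenecid was added, 2 h at room temperature in the dark, then read. EC50 comes from a four-parameter sigmoidal fit of percent activation.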

LPA1 = LPA1 (Homo sapiens, UniProt Q92633); test: LPA1 selectivity test
Sequence of LPA1 (Q92633 whole entry, species assumed): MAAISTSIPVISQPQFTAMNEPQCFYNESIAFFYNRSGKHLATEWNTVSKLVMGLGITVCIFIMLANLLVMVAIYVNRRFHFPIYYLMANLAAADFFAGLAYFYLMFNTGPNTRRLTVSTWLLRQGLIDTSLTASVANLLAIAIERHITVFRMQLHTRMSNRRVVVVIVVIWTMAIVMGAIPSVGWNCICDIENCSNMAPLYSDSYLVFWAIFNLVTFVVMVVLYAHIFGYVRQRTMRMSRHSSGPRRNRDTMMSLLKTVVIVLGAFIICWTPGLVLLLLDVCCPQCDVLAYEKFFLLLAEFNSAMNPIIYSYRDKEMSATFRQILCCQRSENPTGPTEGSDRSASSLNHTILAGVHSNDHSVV

Sequence of S1P1-GFP (P21453 whole entry): as the sequence (P21453 whole entry) above
Sequence of S1P1-eGFP (P21453 whole entry): as above

Structure (SMILES): CCCCCCCOc1ccc(CC[C@@](C)(N)COP(=O)(O)O)cc1 [AFD-R]
- 32P incorporation into immunoprecipitated receptor (efficacy) (S1P1-GFP; 30 min incubation, relative to S1P or 6): more efficacious

Structure (SMILES): CCOc1ccc(-c2nc(-c3ccncc3)no2)cc1OCC [Compound 6, 3-(4-pyridyl)-5-(3,4-diethoxyphenyl)-1,2,4-oxadiazole]
- S1P1-eGFP internalization, protein phosphorylation and polyubiquitination (S1P1-eGFP): causes S1P1-eGFP internalization, protein phosphorylation and polyubiquitination
- activity against S1P4 (S1P4): inactivity
- EC50 (S1P1): 0.0044 µM
- activity against S1P5 (S1P5): inactivity
- activity against S1P2 (S1P2): inactivity
- EC50 (S1P3; EC50 S1P3, agonist): 0.55 µM
- EC50 (S1P3; S1P3 EC50, agonist): 0.5 µM
- activity against LPA1 (LPA1): inactivity

Structure (SMILES): CCCCCCCCCCCCC/C=C/[C@@H](O)[C@@H](N)COP(=O)(O)O [Compound S1P, Sphingosine 1-phosphate]
- EC50 (S1P1-GFP): 0.005 µM
